Measured values taken from ChEMBL document CHEMBL3826935, “Synthesis and Pharmacology of (Pyridin-2-yl)methanol Derivatives as Novel and Selective Transient Receptor Potential Vanilloid 3 Antagonists” (J Med Chem, 2016).
pEC50: −log10 of the molar value.

Key:
[1] = Total plasma clearance in rat at 1 mg/kg, iv; assay type: ADME, organism-based
Summary of the method: (§1)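 Rat pharmacokinetics: iv dose 1 mg/kg; po dose 1 or 2 mg/kg depending on compound. AUC taken over 0–8 h. Unbound parameters calculated using plasma free fraction.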

[2] = […] plasma clearance in rat at 1 mg/kg, iv; assay type: ADME, organism-based; details: read-out: CL free (converted); summary of the method: as §1
[3] = Volume of distribution at steady state in rat at 1 mg/kg, iv or 1 mg/kg, po; assay type: ADME, organism-based; details: in vivo, read-out: Vdss; summary of the method: as §1
[4] = Half life in rat at 1 mg/kg, iv; assay type: ADME, organism-based; details: in vivo; summary of the method: as §1
[5] = Cmax in rat at 1 mg/kg, iv or 1 mg/kg, po; assay type: ADME, organism-based; details: in vivo; summary of the method: as §1
[6] = AUC(0 to 8 hrs) in rat at 1 mg/kg, po; assay type: ADME, organism-based; design: time < 6 hr, dose 1 mg/kg, route oral; details: in vivo; summary of the method: as §1
Rattus norvegicus [7] = assay: Unbound AUC(0 to 8 hrs) in rat at 1 mg/kg, po; assay type: ADME, organism-based; details: in vivo; summary of the method: as §1
[8] = Oral bioavailability in rat at 1 mg/kg; assay type: ADME, organism-based; details: in vivo; summary of the method: as §1
[9] = target: T1, Transient receptor potential cation channel subfamily V member 3 (Homo sapiens) (UniProt Q8NET8); assay: Antagonist activity at human TRPV3 expressed in recombinant HEK293 cells assessed as inhibition of 2-APB induced calcium flux by FLIPR analysis; assay type: cell-based
T1 sequence (whole entry): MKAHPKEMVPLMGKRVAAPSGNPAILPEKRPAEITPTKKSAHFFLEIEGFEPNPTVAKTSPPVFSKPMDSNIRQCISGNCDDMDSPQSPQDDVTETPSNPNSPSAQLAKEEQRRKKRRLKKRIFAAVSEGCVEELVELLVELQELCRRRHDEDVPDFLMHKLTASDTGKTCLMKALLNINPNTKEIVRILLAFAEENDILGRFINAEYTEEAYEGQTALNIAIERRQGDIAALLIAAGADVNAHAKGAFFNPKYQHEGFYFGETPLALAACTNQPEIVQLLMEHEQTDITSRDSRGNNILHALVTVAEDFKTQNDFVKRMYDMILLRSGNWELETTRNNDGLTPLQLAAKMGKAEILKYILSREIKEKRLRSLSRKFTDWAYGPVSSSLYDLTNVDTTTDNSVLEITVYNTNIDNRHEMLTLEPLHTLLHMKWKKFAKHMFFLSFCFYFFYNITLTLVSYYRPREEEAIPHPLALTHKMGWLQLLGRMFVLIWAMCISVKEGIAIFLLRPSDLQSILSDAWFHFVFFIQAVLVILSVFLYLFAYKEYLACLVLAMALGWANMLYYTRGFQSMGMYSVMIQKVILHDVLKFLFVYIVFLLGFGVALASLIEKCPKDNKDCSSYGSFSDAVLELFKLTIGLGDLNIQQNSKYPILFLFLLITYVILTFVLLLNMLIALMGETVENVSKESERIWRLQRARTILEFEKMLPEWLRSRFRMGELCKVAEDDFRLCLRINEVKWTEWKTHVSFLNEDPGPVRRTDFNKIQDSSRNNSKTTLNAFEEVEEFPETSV
Summary of the method: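 HEK293 cells stably expressing human TRPV3 (I25V variant), plated the day before in DMEM + 10% FBS at 37 °C, 5% CO2. Calcium 4 dye loaded in Ca/Mg-free HEPES D-PBS pH 7.4 for 1–2 h at room temperature. Compound dilutions added with 3 min baseline, then 2-APB at 60 µM final; Ca2+ flux read 3 min on FLIPR. Kb from at least duplicates, averaged across independent runs.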

Liver microsome [10] = assay: Unbound intrinsic clearance in rat liver microsomes after 5 hrs by LC-MS/MS analysis; assay type: ADME
Summary of the method: (§2)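 Microsomal stability run in an automated high-throughput plate format. Intrinsic clearance corrected for nonspecific microsomal binding using measured unbound fraction (fu,mic), reported as unbound Clint in L/h/kg.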

Liver microsome [11] = assay: Unbound intrinsic clearance in human liver microsomes after 5 hrs by LC-MS/MS analysis; assay type: ADME; summary of the method: as §2
[12] = target: T1, Transient receptor potential cation channel subfamily V member 3 (Homo sapiens); assay: Antagonist activity at human TRPV3 expressed in recombinant HEK293 cells assessed as free plasma level adjusted concentration for inhibition of 2-APB induced calcium flux by FLIPR analysis; assay type: cell-based
Summary of the method: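 FLIPR Kb from the 2-APB (60 µM final) Ca2+ flux assay in human TRPV3 HEK293 cells, converted to an unbound value using the measured free fraction in plasma.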

[13] = Fraction unbound in human plasma; assay type: ADME, cell-free
Rattus norvegicus [14] = species: Rattus norvegicus; assay: Cardiotoxicity in rat assessed as increase in cardiac contractility at plasma concentration of 4.7 ug/ml; assay type: toxicity, organism-based
Rattus norvegicus [15] = species: Rattus norvegicus; assay: Cardiotoxicity in rat assessed as increase in mean arterial pressure; assay type: toxicity, organism-based, Artery; details: in vivo
[16] = target: T2, Nuclear receptor subfamily 1 group I member 2 (Homo sapiens, UniProt O75469); assay: Activation of human PXR; assay type: ADME; details: for Activity: human
T2 sequence (O75469 whole entry): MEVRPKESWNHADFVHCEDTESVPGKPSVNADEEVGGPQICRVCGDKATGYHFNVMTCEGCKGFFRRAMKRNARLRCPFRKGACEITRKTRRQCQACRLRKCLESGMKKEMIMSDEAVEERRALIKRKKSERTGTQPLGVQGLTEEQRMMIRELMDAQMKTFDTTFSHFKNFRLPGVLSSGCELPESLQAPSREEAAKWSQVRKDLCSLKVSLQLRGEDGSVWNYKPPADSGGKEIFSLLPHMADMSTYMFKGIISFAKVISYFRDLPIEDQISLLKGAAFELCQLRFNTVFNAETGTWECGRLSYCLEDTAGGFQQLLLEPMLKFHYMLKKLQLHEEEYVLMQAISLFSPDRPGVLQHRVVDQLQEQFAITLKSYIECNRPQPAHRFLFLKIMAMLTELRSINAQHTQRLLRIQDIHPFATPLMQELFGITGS

Plasma = assay: Plasma concentration in rat; assay type: ADME, cell-free

C[C@]1(c2ccc(OC(F)(F)F)cc2)C[C@](O)(c2ccccn2)CO1 (single isomer, unassigned)
clearance [1]: 10 mL/min/kg | clearance [2]: 293 mL/min/kg | Vd [3]: 3.2 L/kg | half-life [4]: 3.8 h | Cmax [5]: 130 ng/mL | AUC(0-t) at 6 h [6]: 930 ng·h/mL | fAUC (Rattus norvegicus [7]): 30 ng·h/mL | bioavailability [8]: 56% | Kb [9]: 420 nM | CL free (Liver microsome [10]): 167 mL/min/kg | CL free (Liver microsome [11]): 120 mL/min/kg | Kb [12]: 12000 nM | fraction unbound [13]: 0.06

C[C@]1(O)C[C@@](c2cccc(C(F)(F)F)c2)([C@H](O)c2ccccn2)C1
Kb [9]: 300 nM | CL free (Liver microsome [10]): 317 mL/min/kg | CL free (Liver microsome [11]): 150 mL/min/kg | Activity (Rattus norvegicus [14]): Non-toxic | Activity (Rattus norvegicus [15]): Non-toxic | Activity [16]: Not Active

O[C@H](c1ccccn1)[C@]1(c2cccc(OC(F)(F)F)c2)C[C@H](O)C1
Kb [9]: 40 nM | CL free (Liver microsome [10]): 120 mL/min/kg | CL free (Liver microsome [11]): 150 mL/min/kg | Activity (Rattus norvegicus [14]): Non-toxic | Activity (Rattus norvegicus [15]): Non-toxic | Activity [16]: Not Active

C[C@]1(O)C[C@@](c2cccc(OC(F)(F)F)c2)([C@H](O)c2ccccn2)C1
Kb [9]: 280 nM | CL free (Liver microsome [10]): 200 mL/min/kg | CL free (Liver microsome [11]): 167 mL/min/kg | Activity (Rattus norvegicus [14]): Non-toxic | Activity (Rattus norvegicus [15]): Non-toxic | Activity [16]: Not Active

C[C@]1(O)C[C@@](c2ccc(OC(F)(F)F)cc2)([C@H](O)c2ccccn2)C1
Kb [9]: 330 nM | CL free (Liver microsome [10]): 130 mL/min/kg | CL free (Liver microsome [11]): 67 mL/min/kg | Activity (Rattus norvegicus [14]): Non-toxic | Activity (Rattus norvegicus [15]): Non-toxic | Activity [16]: Not Active

O[C@H](c1ccccn1)[C@]1(c2cccc(C(F)(F)F)c2)C[C@H](O)C1
Kb [9]: 90 nM | CL free (Liver microsome [10]): 183 mL/min/kg | CL free (Liver microsome [11]): 130 mL/min/kg | Activity (Rattus norvegicus [14]): Non-toxic | Activity (Rattus norvegicus [15]): Non-toxic | Activity [16]: Not Active

O[C@H](c1ccccn1)[C@]1(c2cc(C(F)(F)F)ccn2)C[C@@H](O)C1
Kb [9]: 320 nM | CL free (Liver microsome [10]): 50 mL/min/kg | CL free (Liver microsome [11]): 33 mL/min/kg | Activity (Rattus norvegicus [14]): Non-toxic | Activity (Rattus norvegicus [15]): Non-toxic | Activity [16]: Not Active

C[C@]1(O)C[C@](c2ccc(OC(F)(F)F)cc2)([C@H](O)c2ccccn2)C1
Kb [9]: 1510 nM | CL free (Liver microsome [10]): 100 mL/min/kg | CL free (Liver microsome [11]): 50 mL/min/kg | Activity (Rattus norvegicus [14]): Non-toxic | Activity (Rattus norvegicus [15]): Non-toxic | Activity [16]: Not Active

O[C@H](c1ccccn1)[C@]1(c2cc(C(F)(F)F)ccn2)C[C@H](O)C1
Kb [9]: 270 nM | CL free (Liver microsome [10]): 50 mL/min/kg | CL free (Liver microsome [11]): 33 mL/min/kg | Activity (Rattus norvegicus [14]): Non-toxic | Activity (Rattus norvegicus [15]): Non-toxic | Activity [16]: Not Active

C[C@]1(O)C[C@@](c2ccc(C(F)(F)F)cc2)([C@H](O)c2ccccn2)C1
Kb [9]: 840 nM | CL free (Liver microsome [10]): 150 mL/min/kg | CL free (Liver microsome [11]): 50 mL/min/kg | Activity (Rattus norvegicus [14]): Non-toxic | Activity (Rattus norvegicus [15]): Non-toxic | Activity [16]: Not Active

O[C@H](c1ccccn1)C1(c2ccc(OC(F)(F)F)cc2)CC(F)(F)C1
Kb [9]: 40 nM | CL free (Liver microsome [10]): 200 mL/min/kg | CL free (Liver microsome [11]): 183 mL/min/kg | Activity (Rattus norvegicus [14]): 29% | Cp (Plasma): 4700 ng/mL | Activity (Rattus norvegicus [15]): 16% | pEC50 [16]: 5.24

C[C@]1(O)C[C@@](c2ccc(OC(F)(F)F)cc2)([C@@H](O)c2ccccn2)C1
Kb [9]: > 10400 nM | CL free (Liver microsome [10]): 100 mL/min/kg | CL free (Liver microsome [11]): 50 mL/min/kg | Activity (Rattus norvegicus [14]): Non-toxic | Activity (Rattus norvegicus [15]): Non-toxic | Activity [16]: Not Active

O[C@H](c1ccccn1)[C@]1(c2cccc(OC(F)(F)F)c2)C[C@@H](O)C1
Kb [9]: 80 nM | CL free (Liver microsome [10]): 217 mL/min/kg | CL free (Liver microsome [11]): 120 mL/min/kg | Activity (Rattus norvegicus [14]): Non-toxic | Activity (Rattus norvegicus [15]): Non-toxic | Activity [16]: Not Active

C[C@]1(O)C[C@](c2ccc(C(F)(F)F)cc2)([C@H](O)c2ccccn2)C1
Kb [9]: 4790 nM | CL free (Liver microsome [10]): 100 mL/min/kg | CL free (Liver microsome [11]): 33 mL/min/kg | Activity (Rattus norvegicus [14]): Non-toxic | Activity (Rattus norvegicus [15]): Non-toxic | Activity [16]: Not Active

O[C@H](c1ccccn1)[C@]1(c2ccc(C(F)(F)F)cc2)C[C@H](O)C1
Kb [9]: 2240 nM | CL free (Liver microsome [10]): 50 mL/min/kg | CL free (Liver microsome [11]): 50 mL/min/kg | Activity (Rattus norvegicus [14]): Non-toxic | Activity (Rattus norvegicus [15]): Non-toxic | Activity [16]: Not Active

C[C@]1(O)C[C@](c2cccc(C(F)(F)F)c2)([C@H](O)c2ccccn2)C1
Kb [9]: 1550 nM | CL free (Liver microsome [10]): 67 mL/min/kg | CL free (Liver microsome [11]): 33 mL/min/kg | Activity (Rattus norvegicus [14]): Non-toxic | Activity (Rattus norvegicus [15]): Non-toxic | Activity [16]: Not Active

O[C@H](c1ccccn1)[C@]1(c2ccnc(C(F)(F)F)c2)C[C@@H](O)C1
Kb [9]: 530 nM | CL free (Liver microsome [10]): 200 mL/min/kg | CL free (Liver microsome [11]): 83 mL/min/kg | Activity (Rattus norvegicus [14]): Non-toxic | Activity (Rattus norvegicus [15]): Non-toxic | Activity [16]: Not Active

C[C@]1(O)C[C@](c2cc(C(F)(F)F)ccn2)([C@@H](O)c2ccccn2)C1
Kb [9]: > 9100 nM | CL free (Liver microsome [10]): 100 mL/min/kg | CL free (Liver microsome [11]): 33 mL/min/kg | Activity (Rattus norvegicus [14]): Non-toxic | Activity (Rattus norvegicus [15]): Non-toxic | Activity [16]: Not Active
